Source: ChEMBL document CHEMBL4351007, “Synthesis and biological evaluation of (1,2,4)triazole[4,3-a]pyridine derivatives as potential therapeutic agents for concanavalin A-induced hepatitis” (Eur J Med Chem, 2019)
Calls of active or inactive are those of the source. No cut-off for these calls is given here.

Key:
[1] = system: RAW264.7; assay: Antiinflammatory activity in mouse RAW264.7 cells assessed as LPS-induced nitric oxide level at 20 uM preincubated for 1 hr followed by LPS treatment and measured after 23 hrs by Griess reagent based assay (reference value: 96.06 to 102.81%); type: functional
How it was run: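 RAW264.7 cells seeded at 1 × 10^5/mL and left overnight. Compound (20 μM) added 1 h before LPS at 1 μg/mL, then 23 h more incubation. Nitrite in supernatant read with Griess reagent at 540 nm and expressed as NO relative to the LPS-only wells (%).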

[2] = system: RAW264.7; assay: Inhibition of MCP-1 mediated chemotaxis in mouse RAW264.7 cells at 20 uM measured after 3 hrs by light microscopic analysis relative to control; type: functional; settings: for inhibition at 20 µM: RAW264.7, 3 h
How it was run: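 RAW264.7 cells serum-starved for 3 h, then placed in the upper Transwell chamber in 0.5% BSA medium with compound (20 μM) or DMSO. Lower chamber held 200 ng/mL MCP-1. After 3 h at 37 °C, migrated cells fixed, crystal violet-stained and counted in randomly chosen fields. Inhibitory rate = 1 − N1/(N1+N2); three chambers per condition.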

[3] = system: L02; assay: Cytotoxicity against human LO2 cells assessed as cell viability at 20 uM measured after 24 hrs by MTT assay; type: cell-based; settings: l02, 24 h
How it was run: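 LO2 human liver cells (1.5–5 × 10^3 per well) seeded overnight, then exposed to compound for 24 h. MTT (5 mg/mL stock) added for 2–4 h at 37 °C. Formazan dissolved in DMSO and absorbance read at 570 nm. Three replicate experiments.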

[4] = species: Mus musculus; assay: Hepatoprotective activity in mouse model of Con-A induced autoimmune hepatitis assessed as reduction in Con-A induced CD4-positive cells infiltration by […] microscopic analysis; type: functional, organism-based
How it was run: (§1)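 Livers collected 12 h after Con A 20 mg/kg i.v. plus compound 100 mg/kg i.p. Tissue formalin-fixed, paraffin-embedded and cut into 4–5 μm sections. Sections stained with H&E for light microscopy; further sections immunostained for CD4, CD11b and F4/80 and imaged by fluorescence microscopy.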

[5] = system: RAW264.7; assay: Antiinflammatory activity against mouse RAW264.7 assessed as decrease in Con-A induced […] IL-10 expression level at 1 uM measured after 22 hrs by RT-PCR analysis; type: functional, cell-based
How it was run: (§2)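 RAW264.7 macrophages (DMEM, 10% FBS, 37 °C, 5% CO2) pretreated with Con A for 2 h, then compound at 1 μM for a further 22 h. mRNA quantified by SYBR real-time PCR (95 °C 30 s; 40 cycles of 95 °C 5 s, 60 °C 20 s), normalized to GAPDH, run in triplicate; mean ± SD, n=5.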

[6] = target: Transcription factor p65 (Mus musculus) (UniProt Q04207); assay: Inhibition of Con A-induced NF-kappaB p65 translocation in mouse RAW264.7 cells incubated for 22 hrs by DAPI staining based laser scanning confocal microscopic analysis; type: cell-based
How it was run: (§3)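 RAW264.7 cells (2×10^4/well) seeded overnight and stimulated for 2 h with Con A (0.6 μM) or LPS (1 μg/mL), then compound at various concentrations for 22 h. Cells fixed in paraformaldehyde, permeabilized with Triton X-100 and blocked in BSA. Stained with anti-p65 and FITC secondary antibody, nuclei with DAPI; imaged by confocal microscopy.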

[7] = system: RAW264.7; assay: Antiinflammatory activity against mouse RAW264.7 assessed as decrease in Con-A induced IL-6 mRNA expression level at 1 uM measured after 22 hrs by RT-PCR analysis; type: functional, cell-based; how it was run: as §2
[8] = system: Mus musculus; assay: Antiinflammatory activity in mouse model of Con-A induced autoimmune hepatitis assessed as decrease in serum ALT level at 100 mg/kg, ip measured after 12 hrs relative to control; type: functional; set-up: scale not given: the % may be the effect or the level left
How it was run: (§4)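 Female BALB/c mice, 6–8 weeks old, SPF housing. Con A 20 mg/kg given i.v., then compound 100 mg/kg i.p. in 40% PEG 400/60% saline; model group received vehicle. Killed at 12 h. Plasma ALT and AST measured on an automatic analyzer. Mean ± SD, n=5; ANOVA with Tukey's test.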

[9] = species: Mus musculus; assay: Hepatoprotective activity in mouse model of Con-A induced autoimmune hepatitis assessed as decrease in necrosis of hepatocytes by H and E staining based […] microscopic analysis; type: functional, organism-based; how it was run: as §1
[10] = species: Mus musculus; assay: Hepatoprotective activity in mouse model of Con-A induced autoimmune hepatitis assessed as reduction in Con-A induced F4/80-positive cells infiltration by […] microscopic analysis; type: functional, organism-based; how it was run: as §1
[11] = system: RAW264.7; assay: Antiinflammatory activity against mouse RAW264.7 assessed as decrease in Con-A induced TNF-alpha mRNA expression level at 1 uM measured after 22 hrs by RT-PCR analysis; type: functional, cell-based; how it was run: as §2
[12] = species: Mus musculus; assay: Hepatoprotective activity in mouse model of Con-A induced autoimmune hepatitis assessed as reduction in Con-A induced CD11b-positive cells infiltration by […] microscopic analysis; type: functional, organism-based; how it was run: as §1
[13] = system: Mus musculus; assay: Antiinflammatory activity in mouse model of Con-A induced autoimmune hepatitis assessed as of MDSC accumulation at 100 mg/kg by flow cytometry analysis (reference value: 11.31%); type: functional
How it was run: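 Female BALB/c mice given Con A 20 mg/kg i.v. plus compound 100 mg/kg i.p. (PEG 400/saline vehicle), livers taken at 12 h. Liver single-cell suspensions prepared by mechanical disruption and 1 mg/mL collagenase I digestion, with red cells lysed. 1×10^6 cells stained for CD11b and Gr-1; MDSC percentage determined by flow cytometry.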

[14] = system: RAW264.7; assay: Antiinflammatory activity against mouse RAW264.7 assessed as decrease in Con-A induced INF-gamma mRNA expression level at 1 uM measured after 22 hrs by RT-PCR analysis; type: functional, cell-based; how it was run: as §2
[15] = target: Transcription factor p65 (Mus musculus) (UniProt Q04207); assay: Inhibition of LPS-induced NF-kappaB p65 translocation in mouse RAW264.7 cells incubated for 22 hrs by DAPI staining based laser scanning confocal microscopic analysis; type: cell-based; how it was run: as §3
[16] = system: Mus musculus; assay: Antiinflammatory activity in mouse model of Con-A induced autoimmune hepatitis assessed as decrease in serum AST level at 100 mg/kg, ip measured after 12 hrs relative to control; type: functional; set-up: scale not given: the % may be the effect or the level left; how it was run: as §4

Transcription factor p65 (Mus musculus), sequence (Q04207 whole entry): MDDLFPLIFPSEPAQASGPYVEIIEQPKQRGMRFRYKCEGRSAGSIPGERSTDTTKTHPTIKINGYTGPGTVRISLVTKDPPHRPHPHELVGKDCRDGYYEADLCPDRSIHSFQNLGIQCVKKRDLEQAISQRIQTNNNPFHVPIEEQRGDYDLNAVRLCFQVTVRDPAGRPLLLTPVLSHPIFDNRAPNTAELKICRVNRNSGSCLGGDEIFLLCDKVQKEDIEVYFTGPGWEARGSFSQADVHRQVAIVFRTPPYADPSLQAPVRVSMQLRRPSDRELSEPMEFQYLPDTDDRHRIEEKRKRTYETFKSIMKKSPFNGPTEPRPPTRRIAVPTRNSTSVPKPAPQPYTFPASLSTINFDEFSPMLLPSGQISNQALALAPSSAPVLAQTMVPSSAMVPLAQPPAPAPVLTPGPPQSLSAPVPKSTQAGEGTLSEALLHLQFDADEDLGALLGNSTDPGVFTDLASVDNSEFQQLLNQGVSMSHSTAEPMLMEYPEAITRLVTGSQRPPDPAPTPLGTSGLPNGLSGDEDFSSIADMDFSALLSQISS

`CCOc1cc(F)ccc1-c1cc(NC(=O)C2CCCCC2)c2nnc(C)n2c1` was tested, and the Activity [1] was 37.8%, the inhibition [2] was “Active” and the Activity [3] was “Non-Toxic”.
`CC(=O)Nc1cc(-c2cc(Cl)ccc2OCc2ccccc2)cn2c(C)nnc12` was tested, and the Activity [1] was 27.05% and the Activity [3] was “Non-Toxic”.
With `CCS(=O)(=O)Nc1cccc(-c2cc([N+](=O)[O-])c3nnc(C)n3c2)c1` the Activity [1] was 26.74% and the Activity [3] was “Non-Toxic”.
`CCS(=O)(=O)Nc1cc(-c2ccccc2)cn2c(C)nnc12` was tested, and the Activity [1] was 44.44% and the Activity [3] was “Non-Toxic”.
`CC(=O)Nc1cc(-c2ccccc2-c2ccccc2)cn2c(C)nnc12` was tested, and the Activity [1] was 49.03% and the Activity [3] was “Non-Toxic”.
`CCOc1cc(F)ccc1-c1cc(NS(=O)(=O)CC)c2nnc(C)n2c1` was tested, and the Activity [1] was 34.85% and the Activity [3] was “Non-Toxic”.
For `CCS(=O)(=O)Nc1cc(-c2ccccc2OCc2ccccc2)cn2c(C)nnc12`, the Activity [1] was 72.57% and the Activity [3] was “Non-Toxic”.
In the case of `CC(=O)Nc1cc(-c2ccccc2)cn2c(C)nnc12`, the Activity [1] was 44.71% and the Activity [3] was “Non-Toxic”.
`O=C1NC(=O)/C(=C/c2ccc3nccnc3c2)S1` was tested, and the inhibition at 20 µM [2] was 40.5%.
In the case of `CC(=O)Nc1cc(-c2cccc(OC(F)(F)F)c2)cn2c(C)nnc12`, the Activity [1] was 49.52% and the Activity [3] was “Non-Toxic”.
For `COc1cccc(-c2cc(NC(C)=O)c3nnc(C)n3c2)c1`, the Activity [1] was 55.3% and the Activity [3] was “Non-Toxic”.
`CC(=O)Nc1cc(-c2ccccc2C(F)(F)F)cn2c(C)nnc12` was tested, and the Activity [1] was 42.36% and the Activity [3] was “Non-Toxic”.
For `CCOc1ccc(C)cc1-c1cc(NC(C)=O)c2nnc(C)n2c1`, the Activity [1] was 32.07% and the Activity [3] was “Non-Toxic”.
`CCCOc1ccc(Cl)cc1-c1cc(NC(C)=O)c2nnc(C)n2c1` was tested, and the Activity [1] was 49.05% and the Activity [3] was “Non-Toxic”.
In the case of `Cc1nnc2c(NC(=O)c3ccc(F)cc3)cc(-c3ccc(Cl)cc3)cn12`, the Activity [1] was 42.88% and the Activity [3] was “Non-Toxic”.
`CCS(=O)(=O)Nc1cc(-c2ccccc2C(F)(F)F)cn2c(C)nnc12` was tested, and the Activity [1] was 58.67% and the Activity [3] was “Non-Toxic”.
`CCS(=O)(=O)Nc1cc(-c2ccccc2Cl)cn2c(C)nnc12` was tested, and the Activity [1] was 152.42% and the Activity [3] was “Non-Toxic”.
With `COc1ccc(F)cc1-c1cc(NC(=O)c2c(F)cccc2F)c2nnc(C)n2c1` the Activity [1] was 61.96% and the Activity [3] was “Non-Toxic”.
With `CC(=O)Nc1cc(-c2ccccc2Cl)cn2c(C)nnc12` the Activity [1] was 48.41% and the Activity [3] was “Non-Toxic”.
With `CCS(=O)(=O)Nc1cc(-c2ccccc2-c2ccccc2)cn2c(C)nnc12` the Activity [1] was 62.68% and the Activity [3] was “Non-Toxic”.
In the case of `COc1ccc(F)cc1-c1cc(NC(=O)c2ccc(OCc3ccccc3)cc2Cl)c2nnc(C)n2c1`, the Activity [1] was 32.06% and the Activity [3] was “Non-Toxic”.
In the case of `CCCOc1ccc(Cl)cc1-c1cc(NC(=O)c2ccccc2F)c2nnc(C)n2c1`, the Activity [1] was 77.73% and the Activity [3] was “Non-Toxic”.
With `CCS(=O)(=O)Nc1cc(-c2cccnc2OC)cn2c(C)nnc12` the Activity [1] was 49.93% and the Activity [3] was “Non-Toxic”.
In the case of `CCOc1cc(F)ccc1-c1cc(NC(C)=O)c2nnc(C)n2c1`, the Activity [1] was 65.85% and the Activity [3] was “Non-Toxic”.
In the case of `COc1ccc(C)cc1-c1cc(NC(C)=O)c2nnc(C)n2c1`, the Activity [1] was 58.83% and the Activity [3] was “Non-Toxic”.
`CCS(=O)(=O)Nc1cc(-c2cc(C)ccc2OC)cn2c(C)nnc12` was tested, and the Activity [1] was 45.48% and the Activity [3] was “Non-Toxic”.
In the case of `CCS(=O)(=O)Nc1cc(-c2cc(Cl)ccc2OCc2ccccc2)cn2c(C)nnc12`, the Activity [1] was 26.01%, the inhibition [2] was “Active” and the Activity [3] was “Non-Toxic”.
With `COc1ncccc1-c1cc(NC(C)=O)c2nnc(C)n2c1` the Activity [1] was 54.04% and the Activity [3] was “Non-Toxic”.
With `CCS(=O)(=O)Nc1cccc(-c2cc(NS(=O)(=O)CC)c3nnc(C)n3c2)c1` the Activity [1] was 41.19% and the Activity [3] was “Non-Toxic”.
`Cc1nnc2c(NC(=O)c3cccc(C(F)(F)F)c3)cc(-c3ccc(Cl)cc3)cn12` was tested, and the Activity [1] was 30.98% and the Activity [3] was “Non-Toxic”.
With `CCOc1ccc(C(=O)Nc2cc(-c3cc(F)ccc3OC)cn3c(C)nnc23)cc1` the Activity [4] was “Active”, the Activity [1] was 28.01% and the Activity [5] was “Active”. The Activity [6] was “Dose-dependent effect”, the Activity [7] was “Active” and the Activity [8] was 65.39%. For the same compound, the inhibition at 20 µM [2] was 52.6%, the Activity [9] was “Active” and the Activity [10] was “Active”. The Activity [3] was “Non-Toxic”, the Activity [11] was “Active” and the Activity [12] was “Active”. The Activity [13] was 8.39%, the Activity [14] was “Active” and the inhibition [15] was “Dose-dependent effect”. It also gave an Activity [16] of 52.52%.
With `CC(=O)Nc1cc(-c2ccccc2F)cn2c(C)nnc12` the Activity [1] was 83.06% and the Activity [3] was “Non-Toxic”.
`CCS(=O)(=O)Nc1cccc(-c2cc(NC(C)=O)c3nnc(C)n3c2)c1` was tested, and the Activity [1] was 64.96% and the Activity [3] was “Non-Toxic”.
With `CCS(=O)(=O)Nc1cc(-c2cccc(C(F)(F)F)c2)cn2c(C)nnc12` the Activity [1] was 27.18% and the Activity [3] was “Non-Toxic”.
With `COc1ncccc1-c1cc(NC(=O)C2CCCCC2)c2nnc(C)n2c1` the Activity [1] was 49.99% and the Activity [3] was “Non-Toxic”.
In the case of `CC(=O)Nc1cc(-c2ccc(CN3CCOCC3)cc2)cn2c(C)nnc12`, the Activity [1] was 42.4% and the Activity [3] was “Non-Toxic”.
